Measured values reported in ChEMBL document CHEMBL1153622, “Antiviral evaluation of N-amino-1,2,3-triazoles against Cantagalo virus replication in cell culture” (Eur J Med Chem, 2009).
Calls of active or inactive are those of the source. The rule behind the calls is not given here.

How the values were obtained:
[1] = Cytotoxicity against african green monkey BSC40 cells assessed as cell viability at 50 uM for 24 hrs by neutral red assay; type: cell-based, BSC-40; details: chlorocebus aethiops, read-out: Activity
In short: (§1)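 Confluent BSC-40 cells exposed to compound for 24 h at 37 °C, 0.5% DMSO control. Neutral red (50 µg/mL) added for 3 h at 37 °C, then 50% methanol with 1% acetic acid for 20 min at room temperature. OD 490 nm read; uptake proportional to viable cells.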

[2] = test system: Cantagalo virus; test: Antiviral activity against Cantagalo virus in african green monkey BSC40 cells assessed inhibition of viral yield at 50 uM after 24 hrs post infection by plaque assay; type: functional; details: BSC-40, 24 h
[3] = test system: Cantagalo virus; test: Antiviral activity against Cantagalo virus in african green monkey BSC40 cells assessed inhibition of viral plaque number at 50 uM after 48 hrs post infection; type: functional; details: BSC-40, 48 h
[4] = Cytotoxicity against african green monkey BSC40 cells assessed as reduction in cell viability at 100 uM for 24 hrs by neutral red assay; type: cell-based; details: chlorocebus aethiops, bsc-40, 24 h; in short: as §1
[5] = test system: Cantagalo virus; test: Antiviral activity against Cantagalo virus in african green monkey BSC40 cells assessed inhibition of viral plaque formation at 100 uM after 48 hrs post infection; type: functional; details: BSC-40, 48 h
[6] = Cytotoxicity against african green monkey BSC40 cells assessed as change in cell morphology at 100 uM for 24 hrs by neutral red assay; type: cell-based; details: chlorocebus aethiops, bsc-40, 24 h
[7] = test system: Vaccinia virus; test: Antiviral activity against Vaccinia virus; type: functional, organism-based; details: Orthopoxvirus vaccinia
[8] = test system: Cowpox virus; test: Antiviral activity against Cowpox virus; type: functional, organism-based
[9] = test system: Cantagalo virus; test: Antiviral activity against Cantagalo virus replication in BSC-40 cells assessed as inhibition of viral protein accumulation at 50 uM after 24 hrs post infection by Western blot; type: functional, organism-based
[10] = test system: Cantagalo virus; test: Antiviral activity against Cantagalo virus in african green monkey BSC40 cells assessed as inhibition of viral protein accumulation at 100 uM after 24 hrs post infection by Western blot; type: functional, BSC-40; parameters: scale not given: the % may be the effect or the level left
[11] = Cytotoxicity against african green monkey BSC40 cells assessed as non-viable cells at 50 uM for 24 hrs by neutral red assay; type: cell-based; details: chlorocebus aethiops, bsc-40, 24 h; in short: as §1
[12] = test system: Cantagalo virus; test: Antiviral activity against Cantagalo virus replication in african green monkey BSC40 cells assessed as inhibition of viral protein accumulation after 24 hrs post infection by Western blot; type: functional, organism-based; details: BSC-40
[13] = test system: Cantagalo virus; test: Antiviral activity against Cantagalo virus in african green monkey BSC40 cells assessed inhibition of viral yield at 100 uM after 24 hrs post infection by plaque assay; type: functional, BSC-40; parameters: scale not given: the % may be the effect or the level left
[14] = Cytotoxicity against african green monkey BSC40 cells assessed as non-viable cells at 100 uM for 24 hrs by neutral red assay; type: cell-based; details: chlorocebus aethiops, bsc-40, 24 h; in short: as §1

CCOC(=O)c1nnn(Nc2cc(Cl)ccc2Cl)c1C
viability at 24 h, 50 µM [1]: 60%
inhibition at 50 µM [2]: 67.5%
inhibition at 50 µM [3]: 47.2%

CCOC(=O)c1nnn(Nc2ccc(Cl)cc2)c1C
inhibition at 50 µM [3]: 11%

CCOC(=O)c1nnn(Nc2ccccc2)c1C
inhibition at 50 µM [3]: 15.2%

CCOC(=O)c1nnn(Nc2ccc(Br)cc2)c1C
Activity [4]: 52.6%
inhibition at 100 µM [5]: 84.6%
inhibition at 50 µM [3]: 34.4%
Activity [6]: Toxic

O=C(NN1C(=O)[C@@H]2[C@@H]3C=C[C@@H]([C@H]4C[C@@H]34)[C@@H]2C1=O)c1ccc(C(F)(F)F)cc1 [TECOVIRIMAT]
EC50 [7]: < 0.5 µM
EC50 [8]: < 0.5 µM

Nc1ccn(C[C@@H](CO)OCP(=O)(O)O)c(=O)n1 [CIDOFOVIR]
EC50 [7]: 10 µM

Cc1c(C(=O)NN)nnn1Nc1ccc(Cl)cc1
inhibition at 50 µM [3]: 3.79%

Cc1c(C(=O)NN)nnn1Nc1ccccc1
inhibition at 50 µM [3]: 6.1%

Cc1c(C(=O)NN)nnn1Nc1ccc(Br)cc1
inhibition at 50 µM [3]: 8.4%

CCOC(=O)c1nnn(Nc2ccc(F)cc2)c1C
inhibition at 50 µM [3]: 9.42%

Cc1c(C(=O)NN)nnn1Nc1cc(Cl)ccc1Cl
inhibition at 50 µM [3]: 9.71%

Cc1c(C(=O)NN)nnn1Nc1ccc(F)cc1
Activity [9]: Active
Activity [10]: 71.2%
inhibition at 50 µM [2]: 55.7%
Activity [11]: 10%
Activity [12]: Dose-dependent effect
inhibition at 50 µM [3]: 48.3%
Activity [13]: 80%
Activity [14]: 30%
